Key:
[1] = biological target: T1, SAM-TIR protein (human SARM1) (Homo sapiens, UniProt Q6SZW1); assay: Washout assay with plate-bound SAM-TIR; type: biochemical; settings: 2 h treatment, plates rinsed, assayed 60 min after removal of compound
T1 sequence (Q6SZW1 408-700): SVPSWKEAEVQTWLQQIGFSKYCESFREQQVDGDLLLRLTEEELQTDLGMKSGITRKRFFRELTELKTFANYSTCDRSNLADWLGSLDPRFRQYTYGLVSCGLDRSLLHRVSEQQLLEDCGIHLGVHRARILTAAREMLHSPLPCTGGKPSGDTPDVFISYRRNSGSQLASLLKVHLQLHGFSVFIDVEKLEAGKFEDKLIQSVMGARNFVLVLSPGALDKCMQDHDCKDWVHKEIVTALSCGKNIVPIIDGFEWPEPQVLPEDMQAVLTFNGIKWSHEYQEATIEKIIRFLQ
Procedure, shortened: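 SAM-TIR lysate (30 µg/ml total protein) was captured via its Strep-tag on Strep-Tactin XT plates, and unbound material was rinsed off. Bound enzyme was exposed to test compound for 2 h, rinsed, then held in assay solution without NAD+ for 0, 10 or 60 min. Wells were rinsed again, and activity was started by adding NAD+. A reversible reference inhibitor was run alongside.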

mouse DRG neurons = assay: Axon degeneration assay after axotomy in mouse DRG cultures; type: cell-based; settings: 3 h pulse at 10 µM, compound removed, axotomy immediately; examined 16-72 h
Procedure, shortened: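 Embryonic day 13.5 C57BL/6J mouse DRGs were trypsin/EDTA-dissociated (37°C, 15 min) and spot-plated at 5000 cells/well on poly-D-lysine/laminin in Neurobasal/B27 with NGF, uridine and fluorodeoxyuridine. At DIV 6–7, cultures got a 3 h pulse of test compound at 10 µM (from 10 mM DMSO stock; […] DMSO final). Compound was rinsed out, […]. Axons were manually cut with a micro-blade, then PFA-fixed and immunostained.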

## Ic1cccc2cnccc12 [DSRM-3716]
[1]
  SARM1 inhibition after compound removal: Substantial loss of inhibition
Mouse DRG neurons
  axonal protection after compound removal: completely lost

Reference: article PMC8634121 (Brain, 2021)
